pIC50: −log10 of the molar value.
Legend:
[1] = system: BCL2 i-motif / BCL2 transcription; settings: cited from earlier work
HEK293 = assay: MTS cytotoxicity assay in HEK293; format: cell-based, human; settings: read-out: IC50 in HEK 293
[2] = system: PDGFR-β NHE WT 41-mer (FL Pu41); format: binding, human; settings: CD spectral and thermal melt analysis
How it was run: (§1)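 Oligo at 5 μM final in 50 mM Tris-HCl with 50 mM K+, pH 7.4. Heated to 95 °C for 5 min, slowly cooled, then incubated 30 min with molar equivalents of compound or DMSO. CD 230–330 nm at room temperature, triplicate scans averaged and baseline-corrected. Melt at 262 nm from 20 to 95 °C at 1 °C/min. Tm by nonlinear regression, ±1 °C.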

[3] = system: PDGFR-β promoter WT-NHE luciferase construct; assay: Luciferase reporter assay, WT-NHE construct; format: cell-based, human; settings: 24 h
[4] = system: PDGFR-β promoter R1 mutant NHE luciferase construct; assay: Luciferase reporter assay, R1 NHE construct; format: cell-based, human; settings: HEK 293, 100 μM, 24 h
[5] = system: NO-NHE luciferase construct; assay: Luciferase reporter assay, NO-NHE construct; format: cell-based, human; settings: HEK 293, 100 μM, 24 h
[6] = system: PDGFR-β Py41 WT i-motif FRET probe; assay: i-motif FRET assay, WT probe; format: binding, human; settings: probe 20 nM, compound 200 nM, 30 min
[7] = system: PDGFR-β Py41 R1 mutant i-motif FRET probe; assay: i-motif FRET assay, R1 mutant probe; format: binding, human
WT PDGFR-β i-motif = assay: CD spectral and thermal-melt analysis with WT i-motif; format: binding, human; settings: increasing concentrations of compound
How it was run: (§2)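 Oligo at 5 μM final in 10 mM sodium cacodylate, pH 6.5. Heated to 95 °C for 5 min, slowly cooled to room temperature, then given molar equivalents of compound or DMSO for 30 min. CD spectra 230–350 nm at room temperature, triplicate scans averaged and baseline-corrected. Melts followed at 286 nm, 20–95 °C at 1 °C/min. Tm by nonlinear regression.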

[8] = system: R1 mutant PDGFR-β i-motif; assay: CD spectral and thermal-melt analysis with R1 mutant i-motif; format: binding, human
How it was run: as §2

SK-N-SH = assay: MTS cytotoxicity assay in SK-N-SH; format: cell-based; settings: read-out: IC50 concentration in SK-N-SH
PDGFR-β transcript = assay: qRT-PCR of PDGFR-β transcript in SK-N-SH; format: cell-based; settings: 24 h, relative to DMSO control
[9] = system: PDGFR-β 3′-end G-quadruplex; assay: CD spectral and thermal-melt analysis with constituent PDGFR-β G-quadruplexes; format: binding, human
How it was run: as §1

[10] = system: PDGFR-β NHE G-quadruplexes; settings: cited from earlier work

Question: For `CC(C)CCC[C@@H](C)[C@H]1CC[C@H]2[C@@H]3CC[C@H]4C[C@H](NC(=O)C[N+]5(C)CCCCC5)CC[C@]4(C)[C@H]3CC[C@]12C.[I-]` [IMC48], which “effect on BCL2 transcription” value [1] is on record?
Answer: Its value is “increased BCL2 transcription”.

Question: For `COc1ccc2c(c1)CN([C@@H](C)[C@H]1CC[C@H]3[C@@H]4CC[C@H]5C[C@@H](O)CC[C@]5(C)[C@H]4CC[C@]13C)CO2` [IMC76], which “effect on BCL2 transcription” value [1] is on record?
Answer: The value was “decreasing BCL2 transcription”.

Question: Which results are given for `CN1CCc2ccccc2C1Cc1ccccc1NC(=O)c1sc2ccccc2c1Cl` (stereo not shown) [NSC309874]?
Answer: pIC50 (HEK293): < 4.00; interaction with PDGFR-β G-quadruplex-forming sequence [2]: negligible interaction; downregulation of luciferase activity, WT-NHE construct ([3]; HEK 293, 100 μM): approximately 45%; downregulation of luciferase activity, R1 NHE construct [4]: ~50%; effect on luciferase activity, NO-NHE construct [5]: does not inhibit transcription; increase in FRET signal, WT probe [6]: 170%; increase in FRET of the R1 mutant ([7]; FRET (pH 6.6) high-throughput screening): more than 2 fold; increase in FRET signal, R1 mutant probe ([7]; probe 20 nM, compound 200 nM, 30 min): 218%; shift in λMAX of CD spectrum of WT i-motif (WT PDGFR-β i-motif): from 286 to 279; effect on Tm of R1 mutant i-motif ([8]; CD thermal melt): small increase in Tm; effect on CD of R1 mutant i-motif ([8]; increasing concentrations of compound): little change in the CD; pIC50 (SK-N-SH): 4.00; reduction of PDGFR-β expression (PDGFR-β transcript; 0.5 IC50 (50 μM)): approximately 25%; reduction of PDGFR-β expression (PDGFR-β transcript; IC50 (100 μM)): ~50%

Question: What does the source list for `Cc1c2ccncc2c(C)c2c1[nH]c1ccc(OCCN(C)C)cc12` [NSC338258]?
Answer: increase in thermal stability of 3′-end G-quadruplex ([9]; 1 mol equiv of compound): 4 °C; increase in thermal stability of 3′-end G-quadruplex ([9]; 2 mol equiv of compound): 9 °C; selectivity of luciferase inhibition WT-NHE versus NO-NHE ([3]; IC50 and 50% IC50 concentrations): moderate degree of selectivity; binding to PDGFR-β NHE compared with MYC promoter G-quadruplex [10]: binds almost as well to the PDGFR-β NHE as to the MYC promoter G-quadruplex

Question: With `Cc1oc2nc1-c1nc(co1)-c1nc(co1)-c1nc(co1)-c1nc(co1)-c1nc(co1)C1=NC(CS1)c1nc-2c(C)o1` (stereo not shown) [telomestatin] as the compound, how does the “G-quadruplex binding selectivity in PDGFR-β NHE” value [10] read?
Answer: Its value is “appeared to bind selectively to the 3′-end G-quadruplex”.

Question: And the “effect on PDGFR-β” value [10]?
Answer: The value was “produced a decrease in PDGFR-β”.
